From ChEMBL document CHEMBL4513216, “Probing the Open Global Health Chemical Diversity Library for Multistage-Active Starting Points for Next-Generation Antimalarials” (ACS Infect Dis, 2020)

experiment: Toxicity liver stage against HepG2, at 10uM; assay type: cell-based; design: test concentration 10 uM, cell line HepG2-A16-CD81EGFP; settings: human, HepG2-A16-CD81EGFP cells; read-out: INHIBITION
Summary of the method: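 Uninfected HepG2-A16-CD81EGFP cells, 3 × 10^3 per well, 1536-well, plated on prespotted compound at 10 μM final, parasite-free screening media added to match infected plates; puromycin 10 μM positive, DMSO 0.5% negative; run in parallel with 48 h PbLuc assay at 37 °C, 5% CO2; viability by CellTiter-Glo luminescence, normalized to controls.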

SMILES	cytotoxicity at 10 µM
CC(c1ncc(-c2ccccc2)o1)N1CCN(C(=O)C(C)(C)C)CC1 (centres undefined)	17.4%
N#Cc1cccc(CS(=O)(=O)NC(Cc2ccccc2)C(N)=O)c1 (centres undefined)	9.16%
O=C(c1ncccn1)N1CCC[C@]2(C[C@H](OCC3CC3)CO2)C1	-86%
O=C(c1coc(CN2CCN(c3ccccc3F)CC2)n1)N1CCCC1	19.2%
O=C([C@H]1C[C@H]2OCC[C@H]2N(Cc2ccc(F)cc2)C1)N1CCCCO1	-65.5%
Cc1cc(C)n2nc(CC(=O)N[C@H]3C[C@H]4CN(C)CCN4C3)nc2n1	-2.9%
CCC(C)(C)c1cc(-c2c(C)nn(CCO)c2C)c(C#N)c(N)n1	3.31%
CC(=O)N1CCN(CCCSCc2ccccc2)CC1	1.64%
CCc1c(C(=O)N2CCC3(CCCN(CCO)C3=O)C2)csc1C (centres undefined)	-128%
CN(Cc1ccco1)[C@@H]1CN(Cc2ccc(F)cc2)[C@@H]2CCCO[C@H]12	-70.6%
O=C(CCc1ccsc1)N1CCC(n2cc(CO)nn2)CC1	-3.37%
CC(C)c1noc(-c2ccc(NCC3CCCOC3)nc2)n1 (centres undefined)	-2.26%
COCCN1CCCC2(CCN(Cc3nnc(C4CC4)o3)C2)C1=O (centres undefined)	0.15%
CC(C)(C)C(O)CN1CCN(Cc2nccn2CC(F)(F)F)CC1 (centres undefined)	4.77%
Cc1cc(NC(=O)c2ccc(F)cc2F)n(C)n1	-2.18%
CS(=O)(=O)Nc1ccn(Cc2cccc(Cl)c2)n1	8.66%
CN(C)C(=O)[C@H]1C[C@H]2CN(S(=O)(=O)c3ccccc3)C[C@@H]1O2	-83.1%
O=C(Cc1ccc(-n2cccn2)cc1)N1CCCC(n2cccn2)C1 (centres undefined)	4.6%
CNC(=O)c1cccc(C2CNCCN2C(=O)c2cccc(F)c2)c1 (centres undefined)	-7.9%
Cc1nn(C(C)(C)C)c(C)c1C(=O)NCC1(C(N)=O)CCOCC1	3.28%
CCn1c(C)nnc1SCCNc1nc(C)nc2c1cnn2C	7.9%
Cc1nccc(N[C@H]2CN(CC(C)(C)N3CCOCC3)C[C@@H]2C2CC2)n1	3.03%

SMILES	cytotoxicity at 10 µM
Cn1ccnc1CN1CCC2(CC1)CN(c1cncnc1)C(=O)CO2	-69.2%
CSCC(C)NS(=O)(=O)c1ccc(C)c(N(C)C)c1 (centres undefined)	-3.25%
Cc1csc(N2CCN(CCCN3CCCC3=O)CC2)n1	3.92%
CCOc1ncccc1C(=O)N1CCCC(n2nc(C)nc2C)C1 (centres undefined)	-8.47%
CS(=O)(=O)NCCC(=O)NCc1cccnc1-n1cnc2ccccc21	-0.0143%
N#CC1CCCN(c2nc(-c3ccccc3)nc3c2CCNCC3)C1 (centres undefined)	-0.468%
CCN(CC)Cc1ccc(C(=O)N2CCCC2Cn2cc(C)cn2)o1 (centres undefined)	-11.4%
CCN1CCN(C(=O)c2cn(Cc3ccccc3)c3ncccc23)CC1	-1.6%
Cc1ccc(-c2ccnc3cc(CC(=O)N4CCN(C)CC4)nn23)cc1	-1.72%
Cc1cc2c(cc1NC(N)=O)OCO2	3.13%
Cc1ccc2nc(C)cc(C(=O)N[C@H]3COC[C@@H]3N3CCOCC3)c2c1	-42.2%
COCCN1CCc2cc(C(=O)N(C)C)c(NC(C)C)nc2CC1	-3.91%
CC(CCSc1ccccc1)N1CCN(C(=O)c2ccccc2O)CC1 (centres undefined)	8.97%
C1CCC(CNC2CCCN(Cc3noc(C4CC4)n3)C2)C1 (centres undefined)	-2.34%
CN(C)C[C@@H]1C[C@@H]2CN(Cc3nccn3C)CC[C@@H]2N1CC1CC1	-101%
CCn1ncc2c1NC(=O)CC2c1cnc(NCc2ccccc2)nc1 (centres undefined)	-6.27%
CN(c1ccc(F)c(F)c1)S(=O)(=O)c1cc2c(c(C(=O)O)c1)OCCO2	-5.38%
N#Cc1cccc(N2CCC3(CCC(=O)N(CC(N)=O)C3)CC2)n1	3.14%
CC(C)(C)c1cc(CNC(=O)c2cc(COc3ccccc3)[nH]n2)[nH]n1	8.28%
COc1ccc(C(=O)N2Cc3cc(C)ccc3OCC2CN(C)C)cc1 (centres undefined)	-14.5%
CCn1cc(CN2CCc3nc(N4CCOCC4)nc(O)c3CC2)cn1	-5.59%
Cc1csc(C2CCCN(C(=O)c3c[nH]c(C)n3)C2)n1 (centres undefined)	-17%

SMILES	cytotoxicity at 10 µM
CC(C)CNC(=O)NC(=O)C(C)Nc1cccc(CN2CCOC2=O)c1 (centres undefined)	-3.37%
CCOCc1ccc(NC(=O)N2CCCC2c2nncn2C)cc1 (centres undefined)	6.53%
Cn1cnnc1Sc1ccc(NC(=O)C2CC2)cc1Cl	0.118%
COCC1CN(C(=O)c2cccs2)Cc2nccn2C1 (centres undefined)	-104%
CNC(=O)NC(=O)CCN1CCOC(c2ccc(Br)cc2)C1 (centres undefined)	-2.42%
Cn1ccnc1CN1CCOCC(Cc2ccccn2)C1 (centres undefined)	7.17%
COc1ccc(F)c(-c2cc(C(=O)NC3CC3)ccn2)c1	-1.36%
CCN1C(=O)C[C@@H]2[C@@H]1CCN2S(=O)(=O)c1ccccc1	2.55%
CC1CCCCN1Cc1nc(C2CC2)no1 (centres undefined)	4.48%
N#Cc1ccccc1N1CCN(C(=O)NCC(=O)N2CCCC2)CC1	-1.55%
O=C1N[C@H]2OCCC[C@H]2[C@H](c2ccccc2)N1	-0.675%
Cc1nc(CN2CCN(C(=O)CCc3ccco3)CC2)cs1	-4.39%
O=c1oc(-c2ccc(F)cc2)nn1CCS(=O)(=O)c1ccccc1	-0.924%
Cc1nc(CN2C[C@@H]3CN(C(=O)c4ccoc4C)C[C@@H]3C2=O)cs1	-76.8%
Cc1nnc(C(C)Nc2cccc(COCCc3ccccc3)c2)o1 (centres undefined)	-3.51%
O=C([C@H](O)c1ccccc1)N1CCN(c2cccc(Cl)c2)C(=O)C1	-6.17%
CC(=O)NC1CCN(C(=O)Nc2ccc(SC(F)F)cc2)CC1	-6.91%
O=C1CC(N2CCN(c3ccc(F)cc3)CC2)C(=O)N1Cc1cccs1 (centres undefined)	-0.31%
O=S(=O)(c1ccc(-c2cnco2)cc1)N1CCC2(CCCNC2)C1 (centres undefined)	-27.3%
O=c1ccc(S(=O)(=O)N2CCCC2)cn1CC1CCCCO1 (centres undefined)	-0.983%
COCCSc1ccc(C(C)NC(=O)Nc2cccnc2)cc1 (centres undefined)	12.3%
CCn1ccnc1CN(C)Cc1nc(CCC(C)C)no1	2.89%

SMILES	cytotoxicity at 10 µM
O=C(Nc1nnc(N2CCCCC2)[nH]1)c1cccs1	-10.7%
Cc1noc(C)c1CN1C[C@@H]2COC[C@@H](CC(=O)N3CCCO3)[C@@H]2C1	-68.3%
CC(=O)N1CCC(c2cc3c(ncn3C)c(-c3cnn(C)c3)n2)CC1	0.472%
COc1cc(N2C[C@@H]3COC[C@]3(COc3cccnc3)C2)ncn1	2.13%
COCCCN1Cc2cccc(NC(=O)c3cc(F)cc(F)c3)c2C1	2.28%
Cc1nccn1CC1CCCN1S(=O)(=O)Cc1ccon1 (centres undefined)	-9.57%
N#CCCN(Cc1ccccn1)C(=O)Nc1cccnc1	0.525%
Cc1nc(C)n(CC2CCCCN2Cc2ncc(C(C)(C)C)o2)n1 (centres undefined)	0.299%
CC(C)c1noc(CN2CCN(C(=O)c3ccccc3F)CC2)n1	-8.08%
Cc1ccc(-c2nc(CN3CCc4cnc(C)nc4C3)no2)cc1	-5.12%
CC(C)(C)c1cc(NC(=O)C2COCCO2)n(-c2ccccn2)n1 (centres undefined)	-3.49%
FC(F)(F)c1cc(C2CCN(c3cnccn3)CC2)n2ccnc2n1	-1.53%
Cn1cnc2c1CCN(Cc1nc(-c3ccsc3)no1)C2	-3.29%
NC(=O)C1CCN(C(=O)CCSCc2ccccc2)CC1	4.22%
CN(Cc1cn2c(n1)CN(C(=O)N(C)C)CC2)Cc1ccco1	4.44%
CCN1CCN(c2ccc(CNC(=O)c3ccccc3F)cn2)CC1	-16.4%
Cc1noc(-c2c[nH]nc2C2CCCN2C(=O)c2ccccc2)c1C (centres undefined)	-8.77%
O=C(NCc1cccc2cccnc12)N1CCC(n2cncn2)CC1	0.722%
CN1CCN(C(=O)c2cnc3c(cnn3C3CCCC3)c2)CC1	-14.6%
O=C(NCc1nc(C2CCCCC2)no1)C1CC(=O)N(C2CCCC2)C1 (centres undefined)	0.761%
CC(C)(C)c1coc([C@@H]2COCCN2CC2CC2)n1	-10.1%
COc1cccc(-c2csc(Cn3ccc(=O)[nH]c3=O)n2)c1	3.57%

SMILES	cytotoxicity at 10 µM
COc1c(Br)cc(Br)cc1CNC(C)Cn1cccn1 (centres undefined)	3.64%
Cc1ccc(NCc2ccc(C#N)cc2)c(CN(C)C)c1	-3.07%
COCC(C)N(Cc1ccccc1OC)C(=O)c1cc(C)[nH]c(=O)c1 (centres undefined)	-3.73%
CCSc1cccc(NCc2cccnc2)c1	0.14%
COC(=O)c1cccnc1N1CCC(Oc2cccc(F)c2)CC1	3.31%
CCOCC(O)CN1CCN(C(=O)C(C)(C)CC)CC1 (centres undefined)	-20.7%
CN(C)CCN(Cc1ccccc1)C(=O)CN1CCCNC1=O	1.42%
Cc1cc(C)n(CCCN(CCN2CCOCC2)Cc2ccco2)n1	8.97%
Cc1cc(NCCc2nc(C)cs2)nc(-c2cccnc2)n1	1.02%
Cc1cc(NCC(=O)N(C)Cc2cccs2)c(C(N)=O)cc1F	0.83%
O=C(NCc1cc(C2CC2)n(C2CCCC2)n1)C1CC1	2.16%
CCc1ccc(O)c(C(=O)N2CCCN(CC(=O)N(CC)CC)CC2)c1	6.62%
O=C(Cc1cccc2cccnc12)N1CCCN(c2cccnn2)CC1	-5.1%
Cc1nc2n(n1)CC(NCc1nc(-c3cccnc3)no1)CC2 (centres undefined)	-3.44%
O=S(=O)(C1CC1)N1CCC2(CCCN(Cc3ccccn3)C2)CC1	5.97%
N#Cc1cccnc1N1CCN(S(=O)(=O)NCc2ccccc2)CC1	6.1%
O=C(NCCNc1ncccn1)N1CCCC1c1ccncc1 (centres undefined)	-4.65%
CCN(CC1CN(Cc2ncc(C)o2)CCO1)c1cccnn1 (centres undefined)	-0.343%
NC(=O)c1cnn2c1NCC(CNCCCOc1ccccc1F)C2 (centres undefined)	-5.56%
O=C(c1ccc2[nH]c(=O)[nH]c2c1)N1CCC(Nc2cccnn2)CC1	0.00528%
Cc1cccc2c(=O)n(C(C)Cc3cccnc3)cnc12 (centres undefined)	-13.5%
